# Measured values pooled from the literature.
# Lines come from different studies, so protocols differ.
# Target: Serine/threonine-protein kinase WNK1 (WNK1, Homo sapiens, UniProt Q9H4A3)
SMILES,observed,mode,method,tested at,measurement,value
COc1ccc2cc(OCC3(C(=O)O)CN(C(=O)c4ccc(F)cc4)C3)ccc2c1,cell-free assay,,competition with immobilised ligand,1 µM,remaining binding,84%
Cn1cncc1C1=CN(c2ncnc3[nH]cnc23)CCS1,enzyme activity,inhibitor,radiometric,50 nM,inhibition,14.1%
CO[C@@H](C)c1c(Nc2ccc([C@H](N(C)C(=O)C3CCS(=O)(=O)CC3)C(F)(F)F)cc2)cnc2cc(Cl)nn12,cell-free assay,,competition with immobilised ligand,1 µM,remaining binding,100%
O=C(CSc1nc2nccnc2c(=O)n1CCc1ccccc1)Nc1nccs1,enzyme activity,inhibitor,,10 µM,inhibition,1%
FC(F)(F)Oc1cccc(-c2cnc3ccc(-c4ccncc4)nn23)c1,enzyme activity,inhibitor,radiometric,1 µM,activity vs control,105%
COc1cc(/C=C/C(=O)CC(=O)/C=C/c2ccc(O)c(OC)c2)ccc1O,enzyme activity,inhibitor,,1 µM,activity vs control,98%
Cn1cc(Cl)c2c(Oc3c(F)cc(Nc4cc(Cl)nc(N)n4)cc3F)ccnc21,cell-free assay,,competition with immobilised ligand,0.1 µM,remaining binding,98%
CC(C)(C)c1nc2c(s1)c1nc(N)ncc1c1ccc(NS(=O)(=O)c3c(F)cccc3F)c(F)c12,enzyme activity,inhibitor,radiometric,1 µM,remaining activity,103%
Cc1ccc(C(=O)NCc2ccsc2)cc1C#Cc1cn(C(C)C)c2ncnc(N)c12,enzyme activity,inhibitor,,1 µM,activity vs control,92%
CN1CC(Oc2cnc(C#N)cc2-c2ccn3nc(NC(=O)C4CC4)cc3c2)C1,enzyme activity,inhibitor,,1 µM,inhibition,17%
CN(c1nccc(-c2cnn3ncccc23)n1)C1CC1,binding,,,1 µM,remaining binding,100%
COc1cc(Nc2cnc(C#N)c(O[C@H](C)CN(C)C)n2)ncc1-c1cnn(C)c1,enzyme activity,inhibitor,radiometric,1 µM,remaining activity,95%
O=C(Nc1cnn(-c2csc(C(=O)NC3COC3)c2)c1)Nc1c(F)cccc1Cl,enzyme activity,inhibitor,,5 µM,remaining activity,93.3%
CCCCN(CCCC)C(=O)CN1C[C@@H](c2cc(OC)c3c(c2)OCO3)[C@H](C(=O)O)[C@H]1CC(C)(C)CCC,cell-free assay,,competition with immobilised ligand,1 µM,remaining binding,96.8%
COc1cc(Cl)c(C(=O)N[C@@H](CN[C@H]2CC[C@@H](N)CC2)Cc2ccc(C#N)cc2)cc1-c1ccc(CN[C@H](C)c2ccc(C)cc2)o1,enzyme activity,inhibitor,,1 µM,remaining activity,109%
